75 variants from the RNAGym collection of RNA variant scans (doi:10.1126/science.aae0568) can be followed below.

B1: tRNA (parent)
chain: GUUCCGUUGGCGUAAUGGUAACGCGUCUCCCUCCUAAGGAGAAGACUGCGGGUUCGAGUCCCGUACGGAACG

This sample holds only a part of the variants without activity. Where only a bound is given, the exact number is not on record here.

In this data set the parent is B1. In words: yeast fitness relative to wild type (ratio to wild type); higher = fitter; tRNA-Arg(CCU), competitive growth, 37 C, YPD. The procedure, abridged:
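Variants of the tRNA-Arg(CCU) gene, chemically synthesised with a 3% per-site mutation rate at 69 sites, were placed at the native genomic locus in Saccharomyces cerevisiae. The pooled strains were competed in YPD at 37°C for 24 hours in six parallel replicates. Gene amplicons from the start population and from each end population were read by 100-nucleotide paired-end sequencing. Darwinian fitness relative to wild type came from changes in genotype frequencies; genotypes needed ≥ 100 starting reads, and estimates < 0.5 were set to 0.5.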
Take GAUCCGUUGGCGUAAUGGUAACGCGUCUCCCUCCUAAGGAGAAGACUGCGGGUUCGAGUCCUGUACGGAACG: the yeast fitness worked out at 0.899.

Regarding GAUCCCUUGGCGUAAUGGUAGCGCGUCUCCCCCCUAAGGAGAAGACUGCGGGUUCGAGGCCCGUAUGGACCG, the yeast fitness was ≤ 0.5.

As for GAUCCGUUGGCGUAACGGUAACGCGUCUCACUCCUAAGGAGAAGACUGCGGGUUCGAGUCCCGUUCGGAACG, the yeast fitness is ≤ 0.5.

Regarding GAUCCGUUGGCGUAAUGGUAACGCGUCUCCCUCAUAAGGAGAAGACGGGGGGUUCGAGUGCCGUACGGAACG, the yeast fitness is ≤ 0.5.

Take GAACCGUUGGCGUAAUGGUAACGCGACUCCCUCCUAAGGAGAAGACUGCGAGUUCGAGUCCCGUACGGAACG: the yeast fitness is ≤ 0.5.

Take GAUCCGUUGGCGUAAGGGUAACGCGUCUCCCUCCUAAGGAGAAGACUGCGGGUUCGAGUCCCGUAUGGAACG: the yeast fitness was 0.806.

With GAUCCGUUGGCGUAAUGGUAACGCGUCUCCCUGCUAAGGAGAAGACUGCGGGUUCGAGUCCCGUACGGAACG, the yeast fitness was found to be 0.714.

Turning to GAUCCGUUGGCGUAAUGGUAACACGUCUCCCUCCUAAGGAGAAGACUGCGGGUUCGAGUCCCGUACGGAACG, the yeast fitness amounted to 0.867.

On to GAUCCGUUGGCGUAAUGGUAACGCGUCUCCCUCGUAAGGAGAAGACUGAAGGUUCGAGUCCCGUACGGAACG, for which the yeast fitness was 0.517.

On to GAGCCGUUGGCGUAAUGGUAACGCGUCUGGCUCCUAAGGAGAAGAGUGCGGGUUCGAGUCCCGUACGGAGCG, for which the yeast fitness was ≤ 0.5.

As for GAUCCGUUGGCGCAAUGGUAACGCGUCUCCCUCCUAAAGAGAAGACUGCGGGUUCGAGUCCCGUACGGAACG, the yeast fitness is ≤ 0.5.

With GAUCCGUUGGCGUAAUGGUAACGCGUCGCCCUCCUAAGGAGAAGACUGCGGGUUCGAGUCCCGUACAGAACG, the yeast fitness was ≤ 0.5.

In the case of GAUCCGUGGGCGUAAUGGUAAUGCGUCUCCCCGCUAAAGAGAAGACUGCGGGUUCGAGUCCCGUACGGAACG, the yeast fitness is ≤ 0.5.

GAUCCGUUGGCGUAAUGGUAACGCGUCUCCCUCCUAAGGAGAAGACUGCGGGUUCGAGUGCCGUACGGAACG: the yeast fitness was found to be 0.666.

Turning to GAUCCGUUGGCGUAAUGGAAACGCGUCUCCCUCCUAAGGAGAAAACUGCGGGUUCGAGUCCCGUACGGAACG, the yeast fitness came to 0.544.

As to GAUCCGGUGGCGUAAUGGUAACGCGUCUCCCUCCUAAGGAGAAGACUGCGGGUUCGAGUCCCGUACGGAACG, the yeast fitness is 0.847.

In the case of GAUCCGUUGGCGUAAUGGUAACGCGUCUCCCUCCUAAGGAGAAGACUCCGGGUUCGAGUCCCGUACGGAACG, the yeast fitness stood at 0.92.

Consider GAUCCGAUGGCGUAUUGGUAACGCGUCUCCCUCCUAAGGAGAAGACUGCGGGUUCGAGUCCCGUACGGAACG, for which the yeast fitness was ≤ 0.5.

Turning to GAUCCGUAGGCGUAAUGGUAACGUGUCUCCCUCCUAAGGAGAAGACUGCGGGUUCGAGUCCCGUACGGAACG, the yeast fitness was ≤ 0.5.

For the variant GAUCCAUUGGGGUAAUGGUAACGCGUCUCCCUCCUAAGGAGAAGACUGUGGGUCCGACUCCCGUACGGAACG, the yeast fitness was ≤ 0.5.

Regarding GAUCCGUUGGCGUAAUGGUAACGCGUCUCCCUCCUAAGGAGAAGACUGCGGGUUCGAGUCUCGUACGGACCG, the yeast fitness is 0.585.

In the case of GAUCCGUUGGCGUAAUGGUAACGCGUCUCCCUCCUAAGGAGAACACUGCGGGUUAGAGUCCCGUACGGAACG, the yeast fitness was ≤ 0.5.

Take GAUCCGUAGGGGUAAUGGUAACGCGUCUCGCUCCUAAGGAGAAGACUACGGGUUCGAGUCCCGUACGGAACG: the yeast fitness was ≤ 0.5.

For GAUCCGUUGGCGUAAUGGUAACACGUCUGCCUCCUAAGGAGAAGACUGCGGGUUCGAGUCCCGUACGGAUCG, the yeast fitness was determined as 0.541.

Consider GAUCCGUAGGCGUAAUGGUAACGCGUCUCCCUCCUAAGGAGAAGACAGCGGGUUCGAGUCCCGUACGGUACG, for which the yeast fitness was ≤ 0.5.

As for GAUCCGUUGGCGUAAUGGUAACGCGUCUCCCUCCUAAGGAGAAGACUGAGGGUUCGAGUCGCGUACGGAACG, the yeast fitness was determined as 0.505.

With GAUCCGUUGGCGUAAUGGUAACGCGUCUCCAUCCUAAGGAGAAGACCGCGGGUUCGAGUCCCGUACGGUACG, the yeast fitness is ≤ 0.5.

GAUCCCUUGGCGUCAUGGUAACGCGUCUCCCUCCUAAGGAGAAGACUGCGGGUUCGAGUCCCGUACGGAACG: the yeast fitness is ≤ 0.5.

As to GAUCCGUUGGCGUAAUCGUAACGCGUCUCCCUCCUAAGGAGAAGACUGCGGGUUCGAGUCCCGUACGGAUCG, the yeast fitness was 0.572.

Regarding GAUCCGUUGGCGCAAUGGUGCCGCGUCUCCCUCUUGAGGAGAAGACUGCGGGUUCGAGUCCCGUACGGAACG, the yeast fitness is ≤ 0.5.

With GAUCCCUUGGCGUAAUGGUAACGCGUCUCCCUCCUAAAGAGAAGACUGCGGGUUCGAGUCCCGUACGGAACG, the yeast fitness came out at 0.592.

In the case of GAUCCACUGGCGUACUGGUAACGCGUCUGCCUUCUAAGGAGAAGACUGCGGGUUCGAGUCCCGUACGUAACG, the yeast fitness was ≤ 0.5.

GAUCCGUUGGCGUAAUGGUAACGCGUCUCCCACCUAAGGAGAAGACUGCGGGUUCGAGUCCCGAUCGGAACG: the yeast fitness is 0.581.

Consider GAUCCGUGGGCGUAAUGGUAACGCGUCUCCCUACUAAAGAGAAGACUGCGGGUUCGAGUCCCGUACGGAACG, for which the yeast fitness was ≤ 0.5.

Consider GAACCGUUGGCGUAACGGUAACGUGUCUCCCUCCUAAGGAGAAGACUGCGGGUUCGAGUCCUGUACGGAACG, for which the yeast fitness was 0.629.

Turning to GAUCCGUUAGCGUAAUGGUAACGCGUCUCCCUCCUACGGAGCAGACUGCGGGUUCGAGUCCCGUACGAAACG, the yeast fitness was ≤ 0.5.

With GAUCCGUUGGCGUAAGGGUAACGCGUCUCCCUCCUAAGGAGAAGACUGCGGGUUCGAGUCCCGUACGGAACG, the yeast fitness was determined as 1.03.

As to GAUCCGUCGGCGUAAUGGUAACGCGUCUCCCUCCUAAGGAGAAGACAGCGGGUUCGAGUCCCGUACGCAACG, the yeast fitness was ≤ 0.5.

Take GAUCCGUUGGCGUAAUGGUAACGCGUCUCCCUCCUAAGGAGAAGACUGCCGGUUCGAGCACCGUACGGAACG: the yeast fitness turned out to be 0.877.

With GAUCCGUUGGCGGAAUGGUAACGCGUCUCCCUCCUAAGGAGAAGACUGCGGGUUCGAGUCCGGUACGGAACG, the yeast fitness is ≤ 0.5.

For GAUCCGUUGGCGUAAUGGUAACGCGUCUCCCACCUAUGGAGAGGACUGCGGGUUCGAGUCCCGUACGGAACG, the yeast fitness is ≤ 0.5.

As for GAUCCGUCGGCGCAAUGGUAACGCGUCUCCCUCCUAAGGAGCAGACUGCGGGUUCGAGUCCCGUACGGAACG, the yeast fitness is ≤ 0.5.

As to GAUCCGUUGGCGUAAUGGUAACGCGUCUCCCUCCUAAGGAGAAAACUGCGGGUUCGAGUCCCGUAUGGAACG, the yeast fitness is 0.588.

With GAGCCGUUGGAGUAACGGUAAGGCGUCUCCCUCCUAAGGAGAAGACUGCGGGUUCGCGUCCCGUACGGAACG, the yeast fitness is ≤ 0.5.

Take GAUCCGUCGGCAUAAUGGUAACGCGUCUCCCUCCUAAGGAGUAGACUGCGGGUUCGAGUCCCGUACGGAACG: the yeast fitness was ≤ 0.5.

GAUCCGUUAGCGAAAUGGUAACGAGUCUCCCUCCUAAGGAGGAGACUGCGGGUUUGAGUCCCGUACGGACCG: the yeast fitness is ≤ 0.5.

For GAUCCGUUGGCGUAAUGGUAACGCGUCUCCCUCCUAAGGAGAAGACUGCGGGUUCGAGUCCCGUACGCAACG, the yeast fitness is 0.671.

GAUCCGUUGGCGUAAUGGUAACGCGUCUCCCUCGUAAGGAGAAGACUGCGGGUUCGAGUCCCGUACGGAACG: the yeast fitness was determined as 0.604.

Regarding GAUCCGUUGGCGGAAUGGUAACGCGUCUCCCUCCUAAGGCCAAGACUGCGGGUUCGGGUCCCCUUCGGAACG, the yeast fitness was ≤ 0.5.

For GAUCCGUUGGCGUAAUGGUAACGCGUCUCCCCCCCGAGGAGAAGACUGCGGGUUCGAGUCCCGUACGGAACG, the yeast fitness was ≤ 0.5.

As to GAUCCGUUGGCAUAAUAGUGCCGCGUCUACCUCCUAAGGAGAAGACUGCGGGUUCGAGUCCCGUACGGUACG, the yeast fitness is ≤ 0.5.

For GAUCCGUUGGCGUAAUCGUAACGCGUCUCCCUCCUAAGGAGAAGACUGCGGGUUCGAGUCCCGUACGGAACG, the yeast fitness was found to be 0.603.

For GAUCCGUUGGCGUAAUGGUAACGCGUCUCCCACCUAAGGAGAAGACUGCGGGUUCGAGUCCCGUACGGAACG, the yeast fitness was 0.72.

For GAACCGUUGGCGUAAUGGUAACGGGUCUCCCUCCUAAGGAGAAGACUGCGGCUUCGAGUCCCGUACGGAACG, the yeast fitness is ≤ 0.5.

With GAUCCGUUCGCGAAGUGGUAACGCGUCUCCCUACUAUGGAGAAGACUGCCGGUUCGAGUCUCGUACGGUACG, the yeast fitness is ≤ 0.5.

GAUCCGUUAGCGAAAUGGUAACGCGUCUCCCUCCUAAGGAGAAGACUGCGGGUUCGAGUCCCGUACGGAACG: the yeast fitness was 0.645.

Consider GAUCCGUUGGCGUAAUGGUAACGCGUCUCCCUCCUAAGGAGAAGACUGCCGGUUCAGGUCCCGUACGGAACG, for which the yeast fitness is ≤ 0.5.

Turning to GAUCCGUUGGCGUAAUGGUAACGCGUCCCCCUCCUAAGGACAAGACUGCGGGUUCGAGUCCCGUAAGGAACG, the yeast fitness is ≤ 0.5.

Consider GAUCCGUUGGCAUAAUGGUAACGCGUCUCACUCCUAAGGAGAUGACUGCGGGUUCGGGUACCGUACAGAACG, for which the yeast fitness was ≤ 0.5.

In the case of GAUCCCUUGGCGUAAUGGUAACGCGUCUCCCUCCUAAGGAGAAGACUGCGGGUUCGAGUCCCGUACGCAACG, the yeast fitness is ≤ 0.5.

Turning to GAUCCGUUGGCGUAAUGGUAACGCGUCUCCCUCGUAAGGAGAAGACUGCGGGUUCGAGUCCCGCACGGAACG, the yeast fitness is ≤ 0.5.

For the variant GAUCCGUUGGCGUAAUCGUAAGGCGUCUCCCUCCUAAGGCGAAGACUGCGGGUUCGAGUCCCGUACGGAACG, the yeast fitness is ≤ 0.5.

Turning to GAUCCGUUGGCGUAAUGGUAACGCGUCUCCCCCCUGAGGAGAAGACUGCGGGUUCGAGUCCCGUACGGAACG, the yeast fitness turned out to be 0.736.

For GAUCCGUUGGCGUAAUGGUAACGCAUCUCCCUCCUAAGGAGAAGACUGCGGGUUCGAGUCCCGUACGAAACG, the yeast fitness is 0.64.

As for GAUCCGUUGGCUUAAUGGUAACACGUCUCCCUCCUUAGGAGAAGACUGCGGGUUCGACUUCCGUACGGAACG, the yeast fitness was ≤ 0.5.

Regarding GAUCCGUUGGCCUAAUGGUAACGCGUCUCCCUCCUCAGGAGAAGACUGCGGGUUCGAGUCCCGUACGGAACG, the yeast fitness is ≤ 0.5.

Turning to GAUCCGUUGGCGUAAGGGUAACGCGUCUCCCUCCUAAGGAGAAGACUGGGGGUUCGAGUCCCGUACGGAACG, the yeast fitness stood at 0.705.

In the case of GAUCCGUUGGCGUAAUCGUAACGUGUCUCCCUUCUGAGGAGAAGACUGCGGGUCCGAGUCCCGUACGGAACG, the yeast fitness was ≤ 0.5.

As for GAUCCGUUGGCGUAAUGGUAACGCGUCUCCCUCCUAAGGAGAAGACUGCAGGUUCGAGUCCCGUACGGAACG, the yeast fitness came out at 0.858.

With GAUCCGUUGGCGUAAUGGUAACGCGUCUCCCUGCUUAGGAGAAAACUGCGGGUUCGAGCCCCGUACGGAACG, the yeast fitness stood at 0.554.

GAUCCCUUGGCGUAACGGUAACGUGUCUCCCUCCUAAGGAGAAGAGUGAGGGUUCGAGUCUCGUACGGAACG: the yeast fitness is ≤ 0.5.

For GAUCCGUAGGCAUAAUGGUAACGCGUCUCUCUCCUAAGGAGAAGACUGCGGGUUCGAGUCCCGUACGGAACG, the yeast fitness was ≤ 0.5.

On to GAUCCGUUGGCGUAAUGGUAACGCGUCUCCGUCCUAAGGAGAAGACUGCGGGUUCGAGUCGCGUACGGAACG, for which the yeast fitness is ≤ 0.5.

Turning to GAUCCGUUGGCGUAAUGGUAACGCGUCUCCCUCCUAAGGAGAAGACUGCGGGUUCGAGUUCAGUACGGAACG, the yeast fitness was ≤ 0.5.

GAUCCGUUAGCGUAAUGGUAACGCGUCUCCCUCCUACGGAGCAGACUGCGGGUUCGAGUCGCGUACGGAACG: the yeast fitness is ≤ 0.5.
